Reference: ChEMBL document CHEMBL5058577, “EUbOPEN Chemogenomics Library 2 (Multiplex)” (2022)

Tested on: HEK-293T
Test: Multiplex assay against HEK293T
Assay type: toxicity, cell-based
Conditions: human
Procedure, shortened: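 Live cells carried four stains from seeding: Hoechst33342, BioTracker Green Microtubule Cytoskeleton Dye, MitoTracker Red and Annexin V Alexa Fluor 680. They were imaged on a CQ1 microscope at 37°C and 5% CO2 after compound addition. Using CellPathfinder machine-learning gating, cells were split into Hoechst high-intensity objects or normal cells, normal cells into healthy, pyknosed or fragmented nuclei, and pyknosed cells into mitotic or apoptotic; tubulin, mitochondrial-mass and membrane-permeability phenotypes are per cents of healthy-nucleus cells.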

[1] = 12 h, 1 µM, compound concentration 1 uM, replicate 1
[2] = 12 h, 1 µM, compound concentration 1 uM, replicate 2
[3] = 12 h, 10 µM, compound concentration 10 uM, replicate 1
[4] = 12 h, 10 µM, compound concentration 10 uM, replicate 2
[5] = 24 h, 1 µM, compound concentration 1 uM, replicate 1
[6] = 24 h, 1 µM, compound concentration 1 uM, replicate 2
[7] = 24 h, 10 µM, compound concentration 10 uM, replicate 1
[8] = 24 h, 10 µM, compound concentration 10 uM, replicate 2
[9] = 48 h, 1 µM, compound concentration 1 uM, replicate 1
[10] = 48 h, 1 µM, compound concentration 1 uM, replicate 2
[11] = 48 h, 10 µM, compound concentration 10 uM, replicate 1
[12] = 48 h, 10 µM, compound concentration 10 uM, replicate 2

COc1ccccc1N1CCN(CCCCNC(=O)c2ccc3ccccc3c2)CC1.Cl
Population Apoptotic (%) [1]: 45%
Population Healthy Nuclei (%) [1]: 81%
Population Hoechst High Intensity Objects (%) [1]: 6%
Population Mitochondria Different-Phenotype (%) [1]: 53%
Population Mitotic Cells (%) [1]: 54%
Population Normal (%) [1]: 93%
Population Tubulin-Different-Phenotype (%) [1]: 41%
Total Cell Count [1]: 430
Population Apoptotic (%) [2]: 36%
Population Healthy Nuclei (%) [2]: 79%
Population Hoechst High Intensity Objects (%) [2]: 5%
Population Mitochondria Different-Phenotype (%) [2]: 76%
Population Mitotic Cells (%) [2]: 63%
Population Normal (%) [2]: 94%
Population Tubulin-Different-Phenotype (%) [2]: 35%
Total Cell Count [2]: 354
Population Apoptotic (%) [3]: 71%
Population Healthy Nuclei (%) [3]: 69%
Population Hoechst High Intensity Objects (%) [3]: 16%
Population Mitochondria Different-Phenotype (%) [3]: 90%
Population Mitotic Cells (%) [3]: 28%
Population Normal (%) [3]: 83%
Population Tubulin-Different-Phenotype (%) [3]: 75%
Total Cell Count [3]: 321
Population Apoptotic (%) [4]: 70%
Population Healthy Nuclei (%) [4]: 75%
Population Hoechst High Intensity Objects (%) [4]: 15%
Population Mitochondria Different-Phenotype (%) [4]: 93%
Population Mitotic Cells (%) [4]: 29%
Population Normal (%) [4]: 84%
Population Tubulin-Different-Phenotype (%) [4]: 72%
Total Cell Count [4]: 256
Population Apoptotic (%) [5]: 27%
Population Healthy Nuclei (%) [5]: 78%
Population Hoechst High Intensity Objects (%) [5]: 6%
Population Mitochondria Different-Phenotype (%) [5]: 38%
Population Mitotic Cells (%) [5]: 72%
Population Normal (%) [5]: 93%
Population Tubulin-Different-Phenotype (%) [5]: 32%
Total Cell Count [5]: 561
Population Apoptotic (%) [6]: 36%
Population Healthy Nuclei (%) [6]: 82%
Population Mitochondria Different-Phenotype (%) [6]: 62%
Population Mitotic Cells (%) [6]: 63%
Population Tubulin-Different-Phenotype (%) [6]: 26%
Total Cell Count [6]: 444
Population Apoptotic (%) [7]: 56%
Population Healthy Nuclei (%) [7]: 74%
Population Hoechst High Intensity Objects (%) [7]: 13%
Population Mitochondria Different-Phenotype (%) [7]: 96%
Population Mitotic Cells (%) [7]: 43%
Population Normal (%) [7]: 86%
Population Tubulin-Different-Phenotype (%) [7]: 87%
Total Cell Count [7]: 393
Population Apoptotic (%) [8]: 60%
Population Healthy Nuclei (%) [8]: 69%
Population Hoechst High Intensity Objects (%) [8]: 17%
Population Mitochondria Different-Phenotype (%) [8]: 94%
Population Mitotic Cells (%) [8]: 39%
Population Normal (%) [8]: 82%
Population Tubulin-Different-Phenotype (%) [8]: 66%
Total Cell Count [8]: 276
Population Apoptotic (%) [9]: 20%
Population Healthy Nuclei (%) [9]: 81%
Population Hoechst High Intensity Objects (%) [9]: 3%
Population Mitochondria Different-Phenotype (%) [9]: 34%
Population Mitotic Cells (%) [9]: 79%
Population Normal (%) [9]: 96%
Population Tubulin-Different-Phenotype (%) [9]: 20%
Total Cell Count [9]: 841
Population Apoptotic (%) [10]: 46%
Population Healthy Nuclei (%) [10]: 78%
Population Hoechst High Intensity Objects (%) [10]: 5%
Population Mitochondria Different-Phenotype (%) [10]: 37%
Population Mitotic Cells (%) [10]: 53%
Population Normal (%) [10]: 94%
Population Tubulin-Different-Phenotype (%) [10]: 22%
Total Cell Count [10]: 635
Population Apoptotic (%) [11]: 60%
Population Healthy Nuclei (%) [11]: 77%
Population Hoechst High Intensity Objects (%) [11]: 8%
Population Mitochondria Different-Phenotype (%) [11]: 88%
Population Mitotic Cells (%) [11]: 40%
Population Normal (%) [11]: 91%
Population Tubulin-Different-Phenotype (%) [11]: 73%
Total Cell Count [11]: 519
Population Apoptotic (%) [12]: 78%
Population Healthy Nuclei (%) [12]: 78%
Population Hoechst High Intensity Objects (%) [12]: 10%
Population Mitotic Cells (%) [12]: 21%
Population Normal (%) [12]: 89%
Population Tubulin-Different-Phenotype (%) [12]: 71%
Total Cell Count [12]: 329
